Experimental data: article PMC10691213 (Proceedings of the National Academy of Sciences of the …, 2023)

How the values were obtained:
HEK293T cells [1] = assay type: cell-based, human; details: 500 nM anisomycin 1 h
Outline: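 HEK293T cells were transiently transfected (polyethyleneimine) with FLAG-MLXIPL or TACC1 plasmid. Where indicated, cells were pre-treated with 50 μM SB203580 for 1 h at 37 °C, then given 500 nM anisomycin or 0.001% DMSO vehicle for 1 h at 37 °C. Lysates were clarified and equal protein (BCA) resolved on 5% gels with […] Phos-tag plus 50 μM MnCl2, or by standard SDS-PAGE, then immunoblotted.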

HEK293T cells [2] = experiment: MS analysis of TACC1 / MLXIPL phosphopeptides isolated from HEK293T cells; assay type: cell-based, human; details: serum-starved, 500 nM trametinib pre-treatment 1 h, EGF 5 min

## COc1ccc(C[C@H]2NC[C@H](O)[C@H]2OC(C)=O)cc1 [Anisomycin, anisomycin]
HEK293T cells [1]
  phosphorylation of TACC1 (mobility shift): did not induce phosphorylation

## C[S+]([O-])c1ccc(-c2nc(-c3ccncc3)c(-c3ccc(F)cc3)[nH]2)cc1 (stereo not drawn) [SB203580]
HEK293T cells [1]; 50 μM SB203580 pre-treatment 1 h
  anisomycin-induced MLXIPL phosphorylation (mobility shift): partly dependent on p38α/β

## CC(=O)Nc1cccc(-n2c(=O)n(C3CC3)c(=O)c3c(Nc4ccc(I)cc4F)n(C)c(=O)c(C)c32)c1 [trametinib]
HEK293T cells [2]
  EGF-stimulated TACC1 Ser231 phosphorylation: blocked
